Calls of active or inactive are those of the source. No cut-off for these calls is given here.
Experiments:
Canis familiaris [1] = assay: Inhibition of histamine stimulated gastric acid secretion in adult mongrel dogs at dose 0.1 mg/kg given intravenously; assay type: functional; settings: Canis lupus familiaris, Stomach, route intravenous
How it was run: (§1)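 Dogs with Heidenhain pouches, 12–18 kg, fasted 18 h. Compound given iv in 3 mL or by gavage in 5 mL of 0.4% methylcellulose/saline, 1 h after infusion start. 30-min collections titrated. Summed 3-h AO against the same dog's control AO gives % inhibition. Usually one dog per compound.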

Canis familiaris [2] = assay: Inhibition of histamine stimulated gastric acid secretion in adult mongrel dogs at dose 2 mg/kg given intravenously; assay type: functional; settings: Canis lupus familiaris, Stomach, route intravenous; how it was run: as §1
Canis familiaris [3] = assay: Inhibition of histamine stimulated gastric acid secretion in adult mongrel dogs at dose 2 mg/kg given orally; assay type: functional; settings: Canis lupus familiaris, Stomach, route oral; how it was run: as §1
Canis familiaris [4] = assay: Inhibition of histamine stimulated gastric acid secretion in mongrel dogs following 4 mg/kg p.o. administration.; assay type: functional; settings: Canis lupus familiaris, Stomach, route oral; how it was run: as §1
Canis familiaris [5] = assay: Inhibition of histamine stimulated gastric acid secretion in adult mongrel dogs at dose 5 mg/kg given intravenously; assay type: functional; settings: Canis lupus familiaris, Stomach, route intravenous; how it was run: as §1
Canis familiaris [6] = assay: Inhibition of histamine stimulated gastric acid secretion in adult mongrel dogs at dose 8 mg/kg given orally; assay type: functional; settings: Canis lupus familiaris, Stomach, route oral; how it was run: as §1
Rattus norvegicus [7] = organism: Rattus norvegicus; assay: Oral gastric cytoprotective activity in the rat against ethanol-induced lesions; assay type: functional; settings: Stomach
How it was run: (§2)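 Rats fasted and water-deprived for 20 h. Compound given orally, 1–30 mg/kg in 0.4% methylcellulose/saline, 30 min before 1 mL absolute ethanol po. Killed 1 h after ethanol. Linear hemorrhagic lesion lengths totalled per stomach, expressed as group mean. ED50 by linear regression.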

Rattus norvegicus [8] = assay: Gastric antisecretory activity in the pylorus-ligated rat and the reduction in acid output was measured after 4 hr by intraperitoneal (ip) administration of 40 mg/kg dose.; assay type: functional
How it was run: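 Male Charles River CD rats, 150–200 g, fasted 24 h. Pylorus ligated under Brevital anesthesia. 40 mg/kg given ip in 2.5% Tween 80 at ligation. Stomach contents collected at 4 h and titrated with 0.1 N NaOH to pH 7.0. % inhibition from mean AO, 6 treated vs 8 control rats. Student's t test.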

Canis familiaris [9] = assay: Inhibition of histamine stimulated gastric acid secretion in adult mongrel dogs at dose 1 mg/kg given intravenously; assay type: functional; settings: Canis lupus familiaris, Stomach, route intravenous; how it was run: as §1
Canis familiaris [10] = assay: Inhibition of histamine stimulated gastric acid secretion in adult mongrel dogs at dose 4 mg/kg given orally; assay type: functional; settings: Canis lupus familiaris, Stomach, route oral; how it was run: as §1
Canis familiaris [11] = assay: Effective dose against histamine stimulated gastric acid secretion in adult mongrel dogs given orally; assay type: functional; settings: Canis lupus familiaris, Stomach, po
Canis familiaris [12] = organism: Canis familiaris; assay: Relative potency was calculated; value ranges from 0.1-2.1; assay type: functional, Canis lupus familiaris
Canis familiaris [13] = assay: Effective dose against histamine stimulated gastric acid secretion in adult mongrel dogs given orally; value ranges from 2.1-14.0; assay type: functional; settings: Canis lupus familiaris, Stomach, po
Rattus norvegicus [14] = organism: Rattus norvegicus; assay: Oral gastric cytoprotective activity in the rat against ethanol-induced lesions was evaluated; settings: Stomach
Rattus norvegicus [15] = organism: Rattus norvegicus; assay: Oral gastric cytoprotective activity in the rat against ethanol-induced lesions was evaluated; NA=Inactive.; assay type: functional, organism-based; settings: Stomach; how it was run: as §2
Canis familiaris [16] = assay: Effective dose against histamine stimulated gastric acid secretion in adult mongrel dogs given intravenously; value ranges from 0.01-1.19; assay type: functional; settings: Canis lupus familiaris, Stomach, iv

SMILES: Cc1nc2c(OCc3ccc(Cl)cc3)cccn2c1CC#N
- inhibition in vivo at 0.1 mg/kg (Canis familiaris [1]): 29%
- inhibition in vivo at 2 mg/kg (Canis familiaris [2]): 58%
- inhibition in vivo at 2 mg/kg (Canis familiaris [3]): 30%
- inhibition in vivo at 4 mg/kg (Canis familiaris [4]): 56%
- inhibition in vivo at 5 mg/kg (Canis familiaris [5]): 95%
- inhibition in vivo at 8 mg/kg (Canis familiaris [6]): 70%
- ED50 (Rattus norvegicus [7]): 6.6 mg/kg
- inhibition in vivo at 40 mg/kg (Rattus norvegicus [8]): 90%

SMILES: Cc1nc2c(OCc3ccccc3)cccn2c1CO
- inhibition in vivo at 1 mg/kg (Canis familiaris [9]): 57%
- inhibition in vivo at 2 mg/kg (Canis familiaris [2]): 80%
- inhibition in vivo at 4 mg/kg (Canis familiaris [4]): 20%
- inhibition in vivo at 5 mg/kg (Canis familiaris [5]): 80%
- inhibition in vivo at 8 mg/kg (Canis familiaris [6]): 20%
- ED50 (Rattus norvegicus [7]): 16 mg/kg
- inhibition in vivo at 40 mg/kg (Rattus norvegicus [8]): 99%

SMILES: Cc1nc2c(OCc3ccc(Cl)c(Cl)c3)cccn2c1CC#N
- inhibition in vivo at 2 mg/kg (Canis familiaris [2]): 89%
- inhibition in vivo at 4 mg/kg (Canis familiaris [4]): 16%
- inhibition in vivo at 8 mg/kg (Canis familiaris [6]): 23%
- ED50 (Rattus norvegicus [7]): 6 mg/kg
- inhibition in vivo at 40 mg/kg (Rattus norvegicus [8]): 42%

SMILES: Cc1nc2c(CCc3ccccc3)cccn2c1CC#N
- inhibition in vivo at 0.1 mg/kg (Canis familiaris [1]): 74%
- inhibition in vivo at 2 mg/kg (Canis familiaris [2]): 92%
- inhibition in vivo at 5 mg/kg (Canis familiaris [5]): 96%
- inhibition in vivo at 8 mg/kg (Canis familiaris [6]): 83%
- inhibition in vivo at 4 mg/kg (Canis familiaris [10]): 3%
- ED50 (Rattus norvegicus [7]): 7 mg/kg
- inhibition in vivo at 40 mg/kg (Rattus norvegicus [8]): 99%

SMILES: N#CCc1cnc2c(OCc3ccccc3)cccn12
- inhibition in vivo at 1 mg/kg (Canis familiaris [9]): 52%
- inhibition in vivo at 2 mg/kg (Canis familiaris [2]): 96%
- inhibition in vivo at 2 mg/kg (Canis familiaris [3]): 6%
- inhibition in vivo at 8 mg/kg (Canis familiaris [6]): 46%
- ED50 (Rattus norvegicus [7]): 1 mg/kg
- inhibition in vivo at 40 mg/kg (Rattus norvegicus [8]): 99%

SMILES: Cc1nc2c(OCc3ccccc3)cccn2c1CC(=N)S
- inhibition in vivo at 2 mg/kg (Canis familiaris [2]): 21%
- inhibition in vivo at 4 mg/kg (Canis familiaris [4]): 34%
- inhibition in vivo at 5 mg/kg (Canis familiaris [5]): 62%
- inhibition in vivo at 8 mg/kg (Canis familiaris [6]): 60%
- ED50 (Rattus norvegicus [7]): 7 mg/kg
- inhibition in vivo at 40 mg/kg (Rattus norvegicus [8]): 67%

SMILES: Cc1nc2c(OCc3ccsc3)cccn2c1CC#N
- inhibition in vivo at 0.1 mg/kg (Canis familiaris [1]): 70%
- inhibition in vivo at 2 mg/kg (Canis familiaris [3]): 40%
- inhibition in vivo at 4 mg/kg (Canis familiaris [4]): 77%
- inhibition in vivo at 5 mg/kg (Canis familiaris [5]): 97%
- inhibition in vivo at 8 mg/kg (Canis familiaris [6]): 88%
- ED50 (Canis familiaris [11]): 2.7 mg/kg
- ED50 (Rattus norvegicus [7]): 2 mg/kg
- inhibition in vivo at 40 mg/kg (Rattus norvegicus [8]): 91%

SMILES: Cc1nc2c(NCc3ccccc3)cccn2c1CC#N
- inhibition in vivo at 0.1 mg/kg (Canis familiaris [1]): 85%
- inhibition in vivo at 2 mg/kg (Canis familiaris [2]): 96%
- inhibition in vivo at 4 mg/kg (Canis familiaris [4]): 35%
- inhibition in vivo at 5 mg/kg (Canis familiaris [5]): 98%
- inhibition in vivo at 8 mg/kg (Canis familiaris [6]): 75%
- Relative potency (Canis familiaris [12]): 1.5
- ED50 (Canis familiaris [13]): 6.7 mg/kg
- ED50 (Rattus norvegicus [7]): 2 mg/kg
- inhibition in vivo at 40 mg/kg (Rattus norvegicus [8]): 98%

SMILES: Cc1nc2c(OCc3cccs3)cccn2c1CC#N
- inhibition in vivo at 0.1 mg/kg (Canis familiaris [1]): 26%
- inhibition in vivo at 1 mg/kg (Canis familiaris [9]): 90%
- inhibition in vivo at 5 mg/kg (Canis familiaris [5]): 99%
- inhibition in vivo at 8 mg/kg (Canis familiaris [6]): 75%
- inhibition in vivo at 4 mg/kg (Canis familiaris [10]): 17%
- ED50 (Rattus norvegicus [7]): 7 mg/kg
- inhibition in vivo at 40 mg/kg (Rattus norvegicus [8]): 96%

SMILES: Cc1nc2cccc(CCc3ccccc3)n2c1CC#N
- inhibition in vivo at 1 mg/kg (Canis familiaris [9]): 71%
- inhibition in vivo at 8 mg/kg (Canis familiaris [6]): 9%
- ED50 (Rattus norvegicus [7]): 7.2 mg/kg
- inhibition in vivo at 40 mg/kg (Rattus norvegicus [8]): 20%

SMILES: Cc1nc2c(CSc3ccccc3)cccn2c1C
- inhibition in vivo at 1 mg/kg (Canis familiaris [9]): 31%
- inhibition in vivo at 40 mg/kg (Rattus norvegicus [8]): 29%
- ED50 (Rattus norvegicus [14]): 6.4 mg/kg

SMILES: CCc1nc2c(OCc3ccccc3)cccn2c1CC#N
- inhibition in vivo at 0.1 mg/kg (Canis familiaris [1]): 16%
- inhibition in vivo at 2 mg/kg (Canis familiaris [2]): 95%
- inhibition in vivo at 4 mg/kg (Canis familiaris [4]): 54%
- inhibition in vivo at 8 mg/kg (Canis familiaris [6]): 93%
- ED50 (Rattus norvegicus [7]): 4 mg/kg
- inhibition in vivo at 40 mg/kg (Rattus norvegicus [8]): 91%

SMILES: Cc1nc2c(OCc3ccccc3)cccn2c1CC(=O)N(C)C
- inhibition in vivo at 1 mg/kg (Canis familiaris [9]): 16%
- inhibition in vivo at 40 mg/kg (Rattus norvegicus [8]): 37%

SMILES: [C-]#[N+]Cc1c(C)nc2c(OCc3ccccc3)cccn12
- inhibition in vivo at 0.1 mg/kg (Canis familiaris [1]): 37%
- inhibition in vivo at 2 mg/kg (Canis familiaris [2]): 94%
- inhibition in vivo at 4 mg/kg (Canis familiaris [4]): 8%
- inhibition in vivo at 8 mg/kg (Canis familiaris [6]): 94%
- inhibition in vivo at 40 mg/kg (Rattus norvegicus [8]): 96%
- ED50 (Rattus norvegicus [14]): 2.2 mg/kg

SMILES: Cc1nc2c(OCc3ccccc3)cccn2c1C
- inhibition in vivo at 1 mg/kg (Canis familiaris [9]): 90%
- inhibition in vivo at 4 mg/kg (Canis familiaris [4]): 0%
- inhibition in vivo at 8 mg/kg (Canis familiaris [6]): 26%
- ED50 (Rattus norvegicus [7]): 10 mg/kg
- inhibition in vivo at 40 mg/kg (Rattus norvegicus [8]): 99%

SMILES: Cc1nc2c(OCc3ccccc3)cccn2c1C(=O)O
- inhibition in vivo at 5 mg/kg (Canis familiaris [5]): 4%
- ED50 (Rattus norvegicus [15]): inactive
- inhibition in vivo at 40 mg/kg (Rattus norvegicus [8]): 0%

SMILES: Cc1nc2c(OCc3ccccc3)cccn2c1C#N
- inhibition in vivo at 5 mg/kg (Canis familiaris [5]): 4%
- ED50 (Rattus norvegicus [15]): inactive
- inhibition in vivo at 40 mg/kg (Rattus norvegicus [8]): 25%

SMILES: Cc1nc2c(OC(C)c3ccccc3)cccn2c1CC#N (centres undefined)
- inhibition in vivo at 2 mg/kg (Canis familiaris [2]): 78%
- inhibition in vivo at 4 mg/kg (Canis familiaris [4]): 6%
- inhibition in vivo at 5 mg/kg (Canis familiaris [5]): 97%
- inhibition in vivo at 8 mg/kg (Canis familiaris [6]): 45%
- ED50 (Rattus norvegicus [7]): 3.7 mg/kg
- inhibition in vivo at 40 mg/kg (Rattus norvegicus [8]): 96%

SMILES: Cc1nc2c(OCc3ccc(C(F)(F)F)cc3)cccn2c1CC#N
- inhibition in vivo at 2 mg/kg (Canis familiaris [2]): 44%
- inhibition in vivo at 4 mg/kg (Canis familiaris [4]): 27%
- inhibition in vivo at 5 mg/kg (Canis familiaris [5]): 59%
- inhibition in vivo at 8 mg/kg (Canis familiaris [6]): 25%
- ED50 (Rattus norvegicus [7]): 3 mg/kg
- inhibition in vivo at 40 mg/kg (Rattus norvegicus [8]): 26%

SMILES: Cc1nc2c(OCCc3ccccc3)cccn2c1CC#N
- inhibition in vivo at 2 mg/kg (Canis familiaris [3]): 0%
- inhibition in vivo at 4 mg/kg (Canis familiaris [4]): 47%
- inhibition in vivo at 5 mg/kg (Canis familiaris [5]): 95%
- inhibition in vivo at 8 mg/kg (Canis familiaris [6]): 89%
- ED50 (Rattus norvegicus [7]): 6 mg/kg
- inhibition in vivo at 40 mg/kg (Rattus norvegicus [8]): 70%

SMILES: Cc1nc2c(OCc3ccccc3)cccn2c1CC#N
- inhibition in vivo at 0.1 mg/kg (Canis familiaris [1]): 49%
- inhibition in vivo at 1 mg/kg (Canis familiaris [9]): 88%
- inhibition in vivo at 2 mg/kg (Canis familiaris [2]): 95%
- inhibition in vivo at 2 mg/kg (Canis familiaris [3]): 20%
- inhibition in vivo at 4 mg/kg (Canis familiaris [4]): 42%
- inhibition in vivo at 5 mg/kg (Canis familiaris [5]): 99%
- inhibition in vivo at 8 mg/kg (Canis familiaris [6]): 77%
- ED50 (Canis familiaris [16]): 0.09 mg/kg
- ED50 (Canis familiaris [13]): 4.4 mg/kg
- ED50 (Rattus norvegicus [7]): 3 mg/kg
- inhibition in vivo at 40 mg/kg (Rattus norvegicus [8]): 98%
